IC50 and inhibition data for 14 compounds are collected here from ChEMBL document CHEMBL3397031, “Synthesis and structure-activity relationships of pyridinyl-1H-1,2,3-triazolyldihydroisoxazoles as potent inhibitors of tubulin polymerization” (Eur J Med Chem, 2015).

The test system of one assay is A549. Put plainly: Cytotoxicity against human A549 cells after 48 hrs by MTT assay. The assay is classed as functional, cell-based. As to conditions: A549, 48 h. Summed up: (§1)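 A549, HeLa and MCF7 cells were grown in DMEM with 10% FBS, and DU145 in MEM with non-essential amino acids, pyruvate, insulin and 10% FBS. Cells were plated 24 h before dosing, then exposed continuously for 48 h at 1, 10, 25 and 100 µM in triplicate wells. MTT was added for 60 min, dissolved in DMSO and read at 560 nm. IC50 was taken from dose-response curves against control, as mean ± SD of three independent experiments.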
In general terms: Formazan colour is commonly taken as a measure of viable cells.

For the next assay, the system named is DU-145. The assay is described as follows: Cytotoxicity against human DU145 cells after 48 hrs by MTT assay. The assay is classed as functional, cell-based. The following applies: DU-145, 48 h. Summed up: as §1
For a further assay, the system named is HeLa. Put plainly: Cytotoxicity against human HeLa cells after 48 hrs by MTT assay. The assay is classed as functional, cell-based. Summed up: as §1
Another assay concerns MCF7. Put plainly: Cytotoxicity against human MCF7 cells after 48 hrs by MTT assay. The assay is classed as functional, cell-based. The following applies: MCF7, 48 h. Summed up: as §1
Another assay addresses Tubulin (Bos taurus) (UniProt Q6B856+Q862L2+Q862F3). The following applies: at 10 µM.

In the case of `COc1cc(COCc2cn(Cc3cc(-c4ccc(C)cc4)cnc3N3CCOCC3)nn2)cc(OC)c1OC`, the half-inhibitory concentration (IC50) (usually the concentration that gives 50% inhibition) with A549 amounted to 38.5 µM; in the assay on DU-145, 34.8 µM; with HeLa it was 35.8 µM; with MCF7, 51.7 µM. Besides, the inhibition (in general, the relative decrease from the control value, in per cent) at Tubulin (Bos taurus) stood at 48%.

Consider `COc1cc(-c2cc(COCc3cn(Cc4cc(-c5ccccc5)cnc4Cl)nn3)on2)cc(OC)c1OC`, for which the IC50 in the assay on A549 turned out to be 112 µM; with DU-145, 78.5 µM; with HeLa it was 43.1 µM; in the assay on MCF7, 68.5 µM. Also, the inhibition on Tubulin (Bos taurus) is 16%.

As for `COc1cc(COCc2cn(Cc3cc(-c4ccccc4)cnc3N3CCOCC3)nn2)cc(OC)c1OC`, the half-inhibitory concentration (IC50) in the assay with A549 worked out at 84 µM; in the assay on DU-145, 70.3 µM; in the assay with HeLa it was 85.1 µM; with MCF7 it was 97.6 µM. In addition, on Tubulin (Bos taurus), the inhibition turned out to be 16%.

Take `COc1cc(-c2cc(COCc3cn(Cc4cc(-c5ccc(F)cc5)cnc4Cl)nn3)on2)cc(OC)c1OC`: the IC50 with A549 is 40.6 µM; in the assay on DU-145 it was 31.9 µM; with HeLa, 37.3 µM; in the assay with MCF7, 76.4 µM. This compound also registered an inhibition on Tubulin (Bos taurus) of 46%.

For the compound `COc1cc(C2=NOC(COCc3cn(Cc4cc(-c5ccccc5)cnc4N4CCOCC4)nn3)C2)cc(OC)c1OC` (centres undefined), the IC50 with A549 came to 39.2 µM; with DU-145 it was 44.8 µM; in the assay on HeLa, 42.6 µM; in the assay on MCF7 it was 68.8 µM. This compound also registered an inhibition at Tubulin (Bos taurus) of 46%.

On to `COc1cc(COCc2cn(Cc3cc(-c4ccc(F)cc4)cnc3Cl)nn2)cc(OC)c1OC`, for which the half-maximal inhibitory concentration (IC50) worked out at 50.6 µM in the assay on A549, 38.8 µM in the assay with DU-145, 49.6 µM in the assay with HeLa and 96.6 µM in the assay on MCF7. This compound also returned an inhibition against Tubulin (Bos taurus) of 41%.

In the case of `COc1cc(-c2cc(COCc3cn(Cc4cc(-c5ccc(C)cc5)cnc4N4CCSCC4)nn3)on2)cc(OC)c1OC`, the IC50 was found to be 61 µM in the assay on A549, 94.3 µM in the assay with DU-145, 52.6 µM in the assay with HeLa and 64.8 µM in the assay with MCF7. The compound further had an inhibition against Tubulin (Bos taurus) of 15%.

Take `COc1cc(C2=NOC(COCc3cn(Cc4cc(-c5ccccc5)cnc4N4CCSCC4)nn3)C2)cc(OC)c1OC` (centres undefined): the IC50 was found to be 31.5 µM in the assay on A549, 34.5 µM with DU-145, 29.2 µM in the assay with HeLa and 45 µM in the assay on MCF7. On Tubulin (Bos taurus), this compound had an inhibition of 50%.

Take `COc1cc(COCc2cn(Cc3cc(-c4ccccc4)cnc3N3CCSCC3)nn2)cc(OC)c1OC`: the IC50 with A549 amounted to 45.2 µM; in the assay with DU-145, 48.9 µM; with HeLa it was 31.5 µM; in the assay on MCF7 it was 59 µM. The same compound gave an inhibition on Tubulin (Bos taurus) of 39%.

As to `COc1cc(C2=NOC(COCc3cn(Cc4cc(C)cnc4N4CCSCC4)nn3)C2)cc(OC)c1OC` (centres undefined), the IC50 in the assay on A549 was 45.6 µM; in the assay on DU-145, 29.4 µM; in the assay with HeLa it was 41 µM; with MCF7, 45.1 µM. For the same compound, at Tubulin (Bos taurus), the inhibition was found to be 38%.

On to `COc1cc(COCc2cn(Cc3cc(-c4ccccc4)cnc3Cl)nn2)cc(OC)c1OC`, for which the IC50 worked out at 62.6 µM in the assay on A549, 45.5 µM with DU-145, 41.9 µM with HeLa and 86.7 µM in the assay on MCF7. At Tubulin (Bos taurus), this compound registered an inhibition of 18%.

For the compound `COc1cc(-c2cc(COCc3cn(Cc4cc(C)cnc4N4CCSCC4)nn3)on2)cc(OC)c1OC`, the half-maximal inhibitory concentration (IC50) with A549 stood at 40 µM; in the assay with DU-145 it was 73.9 µM; in the assay with HeLa, 53.4 µM; with MCF7 it was 82.9 µM. The compound further yielded an inhibition at Tubulin (Bos taurus) of 32%.

With `COc1cc(C2=NOC(COCc3cn(Cc4cc(-c5ccc(C)cc5)cnc4N4CCSCC4)nn3)C2)cc(OC)c1OC` (centres undefined), the half-inhibitory concentration (IC50) with A549 was 43.2 µM; in the assay with DU-145, 87.3 µM; in the assay on HeLa it was 39.2 µM; in the assay on MCF7 it was 71.1 µM. At Tubulin (Bos taurus), this compound returned an inhibition of 22%.

As to `COc1cc2c(c(OC)c1OC)-c1ccc(OC)c(=O)cc1[C@@H](NC(C)=O)CC2` [COLCHICINE], the half-inhibitory concentration (IC50) in the assay on A549 was determined as 0.12 µM; in the assay on DU-145 it was 0.69 µM; with HeLa, 0.54 µM; in the assay on MCF7, 0.07 µM.
